Reference: PMC10269403 (Journal of medicinal chemistry, 2023)
Several values for one entry are separate records, joined by “and”; a condition that tells them apart may be missing. Equal entries are not always repeated. Entries after “also recorded” stand apart in the source; their conditions may differ. Where two headings read alike, the source gives them in different places. Values belong to the compound of their own block, whether it stands above or below them.

Experiments:
[1] = system: HIV-RT; details: substituted pyridinones; cited from earlier work
[2] = system: primary mouse neurons; test: Calcium imaging in primary mouse neuron cultures; type: cell-based; details: 1 µM
Method in brief: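 Primary mouse cortex/hippocampus cultures were seeded at 20,000 cells/cm2 on poly-D-lysine coverslips in Neurobasal Plus/B27 Plus/Glutamax (>95% neurons by day 4). At 14–18 days in vitro, neurons were loaded with Fluo-4 AM (2 µM) in aCSF (NaCl 137, KCl 5.0, CaCl2 2.3, MgCl2 1.3, glucose 20 mM). Average spikes were scored in acute and delayed phases plus a summation average, versus matched controls. Statistics: Brown-Forsythe/Welch ANOVA with Dunnett's T3.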

[3] = cited from earlier work
[4] = system: primary mouse neurons; test: Neuronal toxicity by MAP-2 staining in primary mouse neurons; type: cell-based; details: for estimated TC10: primary neurons, discussion; for TC50 (µM) Relative MAP-2 Area / TC50 (µM) Relative MAP-2 intensity: 48 hr, 0.1 to 10,000 nM, ±SD
[5] = system: HIV; details: cited from earlier work
[6] = molecular target: hERG (Homo sapiens, UniProt Q12809); details: cited from earlier work
[7] = molecular target: HIV reverse transcriptase (Human immunodeficiency virus type 1 group M subtype B, UniProt P03366); test: HIV RT inhibition, fluorescent EnzChek/PicoGreen assay; type: biochemical, HIV-1
[8] = system: HIV-1 IIIB (A17 variant) virus; test: microbe, parasite or virus in culture; type: cell-based; details: for EC50: Human immunodeficiency virus 1, IIIB, TZM-bl
[9] = system: HIV-1 IIIB virus; test: Inhibition of wild-type HIV-1; type: cell-based
[10] = system: TZM-bl cells; test: Cytotoxicity in TZM-bl cells; type: cell-based
[11] = Cytotoxicity in TZM-bl cells; type: cell-based; details: human
[12] = system: Y181C HIV mutant; test: Inhibition of NNRTI-resistant Y181C mutant in TZM-bl cells; type: cell-based, HIV-1; details: 0.05–500 nM
[13] = system: L100I/K103N HIV mutant; test: Inhibition of NNRTI-resistant L100I/K103N mutant in TZM-bl cells; type: cell-based, HIV-1; details: 0.05–500 nM
[14] = Single-dose pharmacokinetics in mice; details: mouse
[15] = system: Balb/C mice; test: In vivo subacute toxicity study; details: 30 days
[16] = Protein binding; type: in vitro ADME
[17] = Metabolic stability in human liver microsomes; type: in vitro ADME
[18] = system: Balb/C male mice; test: In vivo acute toxicity study; details: 2000 mg/kg single oral dose, 14 days
[19] = system: K103N HIV mutant; test: Inhibition of NNRTI-resistant K103N mutant in TZM-bl cells; type: cell-based, HIV-1; details: 0.05–500 nM
[20] = Solubility; type: physicochemical
[21] = system: Caco-2 cells; test: Efflux in Caco-2 cells; type: in vitro ADME
[22] = Metabolic stability in mouse liver microsomes; type: in vitro ADME
[23] = Human immunodeficiency virus 1, IIIB, TZM-bl, read-out: WT EC50 (nM)

Sequence of hERG (Q12809 whole entry): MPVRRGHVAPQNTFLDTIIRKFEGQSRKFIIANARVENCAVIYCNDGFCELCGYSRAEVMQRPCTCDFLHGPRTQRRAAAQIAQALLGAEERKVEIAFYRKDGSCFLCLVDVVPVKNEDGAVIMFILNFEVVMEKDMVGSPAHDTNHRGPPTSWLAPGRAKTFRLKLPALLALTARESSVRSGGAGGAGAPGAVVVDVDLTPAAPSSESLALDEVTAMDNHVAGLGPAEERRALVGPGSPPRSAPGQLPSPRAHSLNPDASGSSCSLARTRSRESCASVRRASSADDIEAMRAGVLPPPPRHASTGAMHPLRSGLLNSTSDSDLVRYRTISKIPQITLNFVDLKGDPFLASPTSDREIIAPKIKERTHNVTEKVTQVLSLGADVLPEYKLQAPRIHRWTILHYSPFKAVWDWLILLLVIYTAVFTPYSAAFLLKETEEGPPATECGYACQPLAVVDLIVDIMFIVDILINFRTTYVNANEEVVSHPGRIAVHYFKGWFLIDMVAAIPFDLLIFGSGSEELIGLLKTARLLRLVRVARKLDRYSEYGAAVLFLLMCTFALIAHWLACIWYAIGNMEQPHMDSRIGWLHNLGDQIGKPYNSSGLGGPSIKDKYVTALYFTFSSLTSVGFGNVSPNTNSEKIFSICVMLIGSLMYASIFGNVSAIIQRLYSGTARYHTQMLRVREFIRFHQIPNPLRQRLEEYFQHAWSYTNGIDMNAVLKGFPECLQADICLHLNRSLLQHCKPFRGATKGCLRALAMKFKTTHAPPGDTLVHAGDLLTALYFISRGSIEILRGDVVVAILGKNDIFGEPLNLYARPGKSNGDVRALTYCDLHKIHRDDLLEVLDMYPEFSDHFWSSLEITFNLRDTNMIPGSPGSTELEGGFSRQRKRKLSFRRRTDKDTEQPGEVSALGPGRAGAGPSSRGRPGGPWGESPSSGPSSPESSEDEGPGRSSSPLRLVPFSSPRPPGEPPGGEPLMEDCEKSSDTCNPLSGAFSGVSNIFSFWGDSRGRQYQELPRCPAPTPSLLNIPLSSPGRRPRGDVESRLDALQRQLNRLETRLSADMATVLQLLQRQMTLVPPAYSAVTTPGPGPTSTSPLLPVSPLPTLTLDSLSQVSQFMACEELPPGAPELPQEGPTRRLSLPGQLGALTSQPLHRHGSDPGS

Compound: Cn1c(Cn2ccc(C(F)(F)F)c(Oc3cc(Cl)cc(C#N)c3)c2=O)n[nH]c1=O [Doravirine, doravirine]
IC50 [1]: 11 nM

calcium accumulation, delayed phase (in words) [2]: pronounced increase
calcium spiking frequency, acute phase (in words) [2]: acute suppression
Compound: O=C1Nc2ccc(Cl)cc2[C@@](C#CC2CC2)(C(F)(F)F)O1 [EFV, efavirenz]
plasma levels ([3]; human, in vivo): 3170 to 12670 nM
estimated TC10 [4]: 70 nM

Compound: CO[P@](=O)(c1cc(C)cc(/C=C/C#N)c1)c1c(C(N)=O)[nH]c2ccc(Cl)cc12 [IDX899]
EC50 ([5]; aryl-phospho-indole): 1 nM

Compound: Cc1cc(/C=C/C#N)cc(C)c1Nc1ccnc(Nc2ccc(C#N)cc2)n1 [RPV, rilpivirine]
concentration shown to inhibit hERG in vitro [6]: 300 nM
proposed plasma target concentration (protein binding-adjusted EC90) [5]: 0.0121 µg/mL
EC90 ([5]; read-out: proposed plasma target concentration (protein binding-adjusted EC90)): 33 nM
calcium spiking frequency, acute phase (in words) [2]: acute suppression
EC50 [7]: 160 ± 60 nM
EC50 ([8]; read-out: A17 EC50 (nM)): 2.5 ± 1.9 nM
recorded CSF concentrations [3]: up to 2.9 ng/ml and ≤ 7.9 nM
EC50 [9, 23]: 0.35 ± 0.03 nM
estimated TC10 [4]: 600 to 930 nM

Compound: Nc1nc(Nc2ccc(Cl)cc2)nn1S(=O)(=O)c1ccc2ccccc2c1 [compound 11626007, N^3-(4-chlorophenyl)-1-(2-naphthylsulfonyl)-1,2,4-triazole-3,5-diamine]
toxicity in MTS assay (in words) [10]: No observable toxicity
EC50 [7]: 280 ± 100 nM
inhibition of A17 mutant (in words) ([8]; TZM-bl cells, early screening): No appreciable inhibition
TC50 (µM) Relative MAP-2 Area [4]: 34 ± 46 µM
TC50 (µM) Relative MAP-2 intensity [4]: 23 ± 18 µM

Compound: N#Cc1ccc(Nc2nc(N)n(S(=O)(=O)c3cccc4cc(C#N)ccc34)n2)cc1 [compound 11726152, 5-[[5-amino-3-(4-cyanoanilino)-1,2,4-triazol-1-yl]sulfonyl]naphthalene-2-carbonitrile]
EC50 [7]: 700 ± 220 nM
EC50 ([8]; read-out: A17 EC50 (nM)): 49 ± 7.8 nM
EC50 [9, 23]: 0.35 ± 0.05 nM
TC50 (µM) Relative MAP-2 Area [4]: 1.2 ± 0.6 µM
TC50 (µM) Relative MAP-2 intensity [4]: 1.0 ± 0.5 µM
Safety Index ([4]; TC10/(100*EC50), relative MAP-2 area): 1.6

Compound: N#Cc1ccc2c(S(=O)(=O)n3nc(Nc4ccc(C#N)c(Cl)c4)nc3N)cccc2c1 [compound 11826116, 5-[[5-amino-3-(3-chloro-4-cyano-anilino)-1,2,4-triazol-1-yl]sulfonyl]naphthalene-2-carbonitrile]
EC50 ([8]; read-out: A17 EC50 (nM)): 25 ± 6.6 nM
EC50 [9, 23]: 0.34 ± 0.04 nM

Compound: N#Cc1ccc(Nc2nc(N)n(S(=O)(=O)c3c(Cl)nc4sccn34)n2)cc1 [compound 11926331, 4-[[5-amino-1-(6-chloroimidazo[2,1-b]thiazol-5-yl)sulfonyl-1,2,4-triazol-3-yl]amino]-benzonitrile]
RT activity (in words) ([7]; Table S1): excellent
whole cell virus activity (in words) ([9]; Table S1): excellent

Compound: N#Cc1ccc2c(S(=O)(=O)n3nc(Nc4ccc(C#N)c(C#N)c4)nc3N)cccc2c1 [compound 12126055, 4-[[5-amino-1-[(6-cyano-1-naphthyl)sulfonyl]-1,2,4-triazol-3-yl]amino]phthalonitrile]
CC50 at 48 h [11]: 28000 ± 66000 nM
EC50 [7]: 350 ± 130 nM
EC50 ([8]; read-out: A17 EC50 (nM)): 49 ± 9.5 nM
EC50 [9, 23]: 0.21 ± 0.01 nM
TC50 (µM) Relative MAP-2 Area [4]: 48 ± 86 µM
TC50 (µM) Relative MAP-2 intensity [4]: 50 ± 140 µM

Compound: N#C/C=C/c1ccc2c(S(=O)(=O)n3nc(Nc4ccc(C#N)c(Cl)c4)nc3N)cccc2c1 [compound 12126065, 4-[[5-amino-1-[[6-[(E)-2-cyanovinyl]-1-naphthyl]sulfonyl]-1,2,4-triazol-3-yl]amino]-2-chloro-benzonitrile]
activity against Y181C mutant (in words) [12]: retained activity
activity against L100I/K103N mutant (in words) [13]: not drastically mitigated; also recorded: retained activity
half-life ([14]; male, Balb/C, plasma, po, 250 mg/kg): 7.7 ± 1.57 h
in vivo brain penetration (in words) ([14]; in vivo): good
aspartate aminotransferase activity versus control (in words) ([15]; 250 mg/kg group only): reduced aspartate aminotransferase activity
subacute toxicity (in words) ([15]; 25 and 250 mg/kg daily): no in vivo acute or subacute toxicity
protein binding (in words) [16]: high
EC50 [7]: 230 ± 70 nM
metabolic stability (in words) [17]: good
EC50 ([8]; read-out: A17 EC50 (nM)): 3.4 ± 1.1 nM
EC50 ([8]; read-out: EC50 against K103N/Y181C double mutant): 1.33 ± 0.16 nM
acute toxicity (in words) [18]: no in vivo acute or subacute toxicity; also recorded: No visible signs of intoxication
activity against K103N mutant (in words) [19]: retained activity
EC50 ([9]; Human immunodeficiency virus 1, IIIB, TZM, read-out: EC50 against wild-type HIV-1 in TZM cells): 0.24 nM
EC50 ([9]; Human immunodeficiency virus 1, IIIB, TZM-bl, read-out: EC50 (TZM, WT)): 0.263 nM
EC50 [9, 23]: 0.47 ± 0.05 nM
EC90 ([9]; Human immunodeficiency virus 1, IIIB, TZM-bl, read-out: estimated EC90): 19 nM
TC50 (µM) Relative MAP-2 Area [4]: 100 ± 410 µM
TC50 (µM) Relative MAP-2 intensity [4]: >10 µM
Estimated TC10 (µM) Relative MAP-2 Intensity ([4]; concentration of 10% loss of MAP-2): >10 µM
50% toxicity concentration (TC50) ([4]; mouse neurons, as stated in abstract): > 100000 nM
neurotoxicity in mouse neurons (in words) ([4]; up to 10 µM): minimal neurotoxicity
solubility (in words) [20]: poor
efflux in Caco-2 cells (in words) [21]: no indication of efflux
metabolic stability (in words) [22]: good
